Data taken from ChEMBL document CHEMBL1156136, “Hypoxia-activated prodrugs: substituent effects on the properties of nitro seco-1,2,9,9a-tetrahydrocyclopropa[c]benz[e]indol-4-one (nitroCBI) prodrugs of DNA minor groove alkylating agents” (J Med Chem, 2009).
Active and inactive are the calls of the source. The calls are words filed in the database; no cut-off is given here.

Assays:
HT-29 [1] = assay: Cytotoxicity against human HT-29 cells assessed as cell kill in hypoxic condition by clonogenic assay; type: functional
In short: (§1)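 Clonogenic assay on single-cell suspensions from dissociated HT29 spheroids, about 1 × 10⁶ cells/mL. Drug exposure 4 h at 37 °C under 5% CO2 in O2 or in N2. Colonies grown 14 days, methylene blue stained, >50 cells counted. Surviving fraction = PE(treated)/PE(control); C10 is the concentration giving 10% survival, from the fitted curve.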

HT-29 [2] = assay: Hypoxic cytotoxicity ratio, IC50 for human HT-29 cells in oxic condition to IC50 for human HT-29 cells in hypoxic condition by clonogenic assay; type: functional
Mus musculus = assay: Toxicity in mouse at 100 umol/kg, ip; type: organism-based; conditions: in vivo
SiHa [3] = assay: Antitumor activity against human SiHa tumor bearing mouse assessed as log reduction of cell kill at 42 umol/kg, iv irradiated 5 mins before 15 Gy dose by cologenic assay; type: functional
In short: (§2)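 SiHa xenografts grown subcutaneously (10⁷ cultured cells) in female homozygous nude CD1-Foxn1nu/nu mice, randomised at mean tumour diameter 8-10 mm. Single iv tail-vein dose, 42 μmol/kg, in 5% DMSO/20% PEG-400/75% lactate buffer pH 4.0. Given alone or 5 min after 15 Gy irradiation. Tumours excised 18 h later, enzymatically dissociated, clonogenic survivors per gram counted. Groups of 3-5 mice; ANOVA with Holm-Sidak on log data.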

SiHa [4] = assay: Antitumor activity against human SiHa tumor bearing mouse assessed as cell kill at 42 umol/kg, iv; type: functional; in short: as §2
SK-OV-3 [5] = assay: Cytotoxicity against human SKOV3 cells in oxic condition after 4 hrs by sulforhodamine B assay; type: functional, cell-based; conditions: SK-OV-3, 4 h
In short: (§3)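 Log-phase monolayers exposed to drug for 4 h under aerobic (20% O2) or anoxic (<20 ppm O2) conditions, then sulforhodamine B staining 5 days later. IC50 interpolated as concentration lowering cell density to 50% of same-plate controls. HCR = IC50(oxic)/IC50(hypoxic), mean of intraexperiment ratios. A549 P450R line is a stable transfectant with 9-fold higher cytochrome c reduction rate than parent.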

SK-OV-3 [6] = assay: Cytotoxicity against human SKOV3 cells in hypoxic condition after 4 hrs by sulforhodamine B assay; type: functional, cell-based; conditions: SK-OV-3, 4 h; in short: as §3
SK-OV-3 [7] = assay: Hypoxic cytotoxicity ratio, IC50 for human SKOV3 cells in oxic condition to IC50 for human SKOV3 cells in hypoxic condition; type: functional; in short: as §3
HT-29 [8] = assay: Cytotoxicity against human HT-29 cells in oxic condition after 4 hrs by sulforhodamine B assay; type: functional, cell-based; conditions: HT-29, 4 h; in short: as §3
HT-29 [9] = assay: Cytotoxicity against human HT-29 cells in hypoxic condition after 4 hrs by sulforhodamine B assay; type: functional, cell-based; conditions: HT-29, 4 h; in short: as §3
HT-29 [10] = assay: Hypoxic cytotoxicity ratio, IC50 for human HT-29 cells in oxic condition to IC50 for human HT-29 cells in hypoxic condition; type: functional; in short: as §3
HCT-116 [11] = assay: Cytotoxicity against human HCT116 cells in oxic condition after 4 hrs by sulforhodamine B assay; type: functional, cell-based; conditions: HCT-116, 4 h; in short: as §3
HCT-116 [12] = assay: Cytotoxicity against human HCT116 cells in hypoxic condition after 4 hrs by sulforhodamine B assay; type: functional, cell-based; conditions: HCT-116, 4 h; in short: as §3
HCT-116 [13] = assay: Hypoxic cytotoxicity ratio, IC50 for human HCT116 cells in oxic condition to IC50 for human HCT116 cells in hypoxic condition; type: functional; in short: as §3
C-33-A [14] = assay: Cytotoxicity against human C33A cells in oxic condition after 4 hrs by sulforhodamine B assay; type: functional, cell-based; in short: as §3
C-33-A [15] = assay: Cytotoxicity against human C33A cells in hypoxic condition after 4 hrs by sulforhodamine B assay; type: functional, cell-based; in short: as §3
C-33-A [16] = assay: Hypoxic cytotoxicity ratio, IC50 for human C33A cells in oxic condition to IC50 for human C33A cells in hypoxic condition; type: functional; in short: as §3
SiHa [17] = assay: Cytotoxicity against human SiHa cells in oxic condition after 4 hrs by sulforhodamine B assay; type: functional, cell-based; in short: as §3
SiHa [18] = assay: Cytotoxicity against human SiHa cells in hypoxic condition after 4 hrs by sulforhodamine B assay; type: functional, cell-based; in short: as §3
SiHa [19] = assay: Hypoxic cytotoxicity ratio, IC50 for human SiHa cells in oxic condition to IC50 for human SiHa cells in hypoxic condition; type: functional; in short: as §3
A549 [20] = assay: Cytotoxicity against human A549 cells in oxic condition after 4 hrs by sulforhodamine B assay; type: functional, cell-based; conditions: A549, 4 h; in short: as §3
A549 [21] = assay: Cytotoxicity against human A549 cells in hypoxic condition after 4 hrs by sulforhodamine B assay; type: functional, cell-based; conditions: A549, 4 h; in short: as §3
A549 [22] = assay: Hypoxic cytotoxicity ratio, IC50 for human A549 cells in oxic condition to IC50 for human A549 cells in hypoxic condition; type: functional; in short: as §3
A549 [23] = assay: Cytotoxicity against human A549 cells overexpressing human NADPH/cytochrome P450 oxidoreductase in oxic condition after 4 hrs by sulforhodamine B assay; type: functional, cell-based; conditions: A549, 4 h; in short: as §3
A549 [24] = assay: Cytotoxicity against human A549 cells overexpressing human NADPH/cytochrome P450 oxidoreductase in hypoxic condition after 4 hrs by sulforhodamine B assay; type: functional, cell-based; conditions: A549, 4 h; in short: as §3
A549 [25] = assay: Hypoxic cytotoxicity ratio, IC50 for oxic condition to IC50 for hypoxic condition in human A549 cells overexpressing human NADPH/cytochrome P450 oxidoreductase; type: functional; in short: as §3
[26] = Cytotoxicity against human H1299 cells in oxic condition after 4 hrs by sulforhodamine B assay; type: functional, cell-based; conditions: NCI-H1299, 4 h; in short: as §3
[27] = Cytotoxicity against human H1299 cells in hypoxic condition after 4 hrs by sulforhodamine B assay; type: functional, cell-based; conditions: NCI-H1299, 4 h; in short: as §3
[28] = Hypoxic cytotoxicity ratio, IC50 for human H1299 cells in oxic condition to IC50 for human H1299 cells in hypoxic condition; type: functional, NCI-H1299; in short: as §3
NCI-H460 [29] = assay: Cytotoxicity against human H460 cells in oxic condition after 4 hrs by sulforhodamine B assay; type: functional, cell-based; conditions: NCI-H460, 4 h; in short: as §3
NCI-H460 [30] = assay: Cytotoxicity against human H460 cells in hypoxic condition after 4 hrs by sulforhodamine B assay; type: functional, cell-based; conditions: NCI-H460, 4 h; in short: as §3
NCI-H460 [31] = assay: Hypoxic cytotoxicity ratio, IC50 for human H460 cells in oxic condition to IC50 for human H460 cells in hypoxic condition; type: functional; in short: as §3
PC-3 [32] = assay: Cytotoxicity against human PC3 cells in oxic condition after 4 hrs by sulforhodamine B assay; type: functional, cell-based; conditions: PC-3, 4 h; in short: as §3
PC-3 [33] = assay: Cytotoxicity against human PC3 cells in hypoxic condition after 4 hrs by sulforhodamine B assay; type: functional, cell-based; conditions: PC-3, 4 h; in short: as §3
PC-3 [34] = assay: Hypoxic cytotoxicity ratio, IC50 for human PC3 cells in oxic condition to IC50 for human PC3 cells in hypoxic condition; type: functional; in short: as §3
A-375 [35] = assay: Cytotoxicity against human A375 cells in oxic condition after 4 hrs by sulforhodamine B assay; type: functional, cell-based; conditions: A-375, 4 h; in short: as §3
A-375 [36] = assay: Cytotoxicity against human A375 cells in hypoxic condition after 4 hrs by sulforhodamine B assay; type: functional, cell-based; conditions: A-375, 4 h; in short: as §3
A-375 [37] = assay: Hypoxic cytotoxicity ratio, IC50 for human A375 cells in oxic condition to IC50 for human A375 cells in hypoxic condition; type: functional; in short: as §3
HT-29 [38] = assay: Cytotoxicity against human HT-29 cells assessed as surviving fraction in oxic condition at 30 uM by clonogenic assay; type: functional; in short: as §1

CN(C)CCOc1ccc2[nH]c(C(=O)N3CC(CCl)c4c3cc([N+](=O)[O-])c3cc(S(N)(=O)=O)ccc43)cc2c1 (centres undefined)
C10 (HT-29 [1]): 0.4 µM | Ratio IC50 (HT-29 [2]): 125 | Activity (Mus musculus): Non-toxic | Activity (SiHa [3]): 2.7 | Activity (SiHa [4]): inactive | IC50 (SK-OV-3 [5]): 6900 nM | IC50 (SK-OV-3 [6]): 0.028 nM | Ratio IC50 (SK-OV-3 [7]): 275 | IC50 (HT-29 [8]): 4600 nM | IC50 (HT-29 [9]): 0.018 nM | Ratio IC50 (HT-29 [10]): 330 | IC50 (HCT-116 [11]): 1700 nM | IC50 (HCT-116 [12]): 15 nM | Ratio IC50 (HCT-116 [13]): 110 | IC50 (C-33-A [14]): 500 nM | IC50 (C-33-A [15]): 3 nM | Ratio IC50 (C-33-A [16]): 240 | IC50 (SiHa [17]): 1700 nM | IC50 (SiHa [18]): 34 nM | Ratio IC50 (SiHa [19]): 71 | IC50 (A549 [20]): 950 nM | IC50 (A549 [21]): 35 nM | Ratio IC50 (A549 [22]): 30 | IC50 (A549 [23]): 860 nM | IC50 (A549 [24]): 6 nM | Ratio IC50 (A549 [25]): 140 | IC50 [26]: 6300 nM | IC50 [27]: 110 nM | Ratio IC50 [28]: 180 | IC50 (NCI-H460 [29]): 3800 nM | IC50 (NCI-H460 [30]): 110 nM | Ratio IC50 (NCI-H460 [31]): 36 | IC50 (PC-3 [32]): 2900 nM | IC50 (PC-3 [33]): 37 nM | Ratio IC50 (PC-3 [34]): 180 | IC50 (A-375 [35]): 2900 nM | IC50 (A-375 [36]): 150 nM | Ratio IC50 (A-375 [37]): 19 | Activity (HT-29 [38]): >10%
